These results are taken from ChEMBL document CHEMBL3526146, “In vitro and in vivo metabolism and pharmacokinetics of BMS-562086, a potent and orally bioavailable corticotropin-releasing factor-1 receptor antagonist” (Drug Metab Dispos, 2012).

Structures are written as SMILES.

Data set [1] is described as follows: Terminal half life in beagle dog at 1 mg/kg, iv. Type of data set: ADME, organism-based, Canis lupus familiaris. Also on record: dose 1 mg/kg, route intravenous. The conditions noted are these: in vivo, read-out: beta t1/2 (converted). In outline:
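Male beagle dogs (n=3), one-way IV/PO crossover with a one-week washout, fasted about 15 h before and 4 h after dosing. IV dose of 1 mg/kg as a saphenous bolus in N,N-dimethylacetamide:propylene glycol:water (1:7:2); PO dose of 5 mg/kg by gavage in 0.5% methylcellulose. Plasma sampled 0–96 h and assayed by LC/MS/MS (LLOQ 1.00 ng/ml). Noncompartmental analysis; CL = dose/AUC(INF) after IV; F from dose-normalized AUC ratio.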

Data set [2] in a line: Drug metabolism in rat hepatocytes assessed as at 25 uM after 3 hrs by HPLC analysis.
Data set [3] in a line: Drug metabolism in human cryopreserved hepatocytes assessed as […] at 25 uM after 3 hrs by HPLC analysis. Type of data set: ADME, cell-based, Hepatocyte.
Data set [4] in a line: AUC (infinity) in Sprague-Dawley rat at 5 mg/kg, po. Format: ADME, organism-based. Also on record: time infinity, dose 5 mg/kg, route oral. The conditions noted are these: plasma. In outline: (§1)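 Male Sprague-Dawley rats (n=3 per route, 0.34-0.35 kg, cannulated), fasted ~18 h pre-dose and 4 h post-dose. Dosing was 1 mg/kg IV bolus in 20% ethanol/saline via the jugular cannula, or 5 mg/kg oral gavage in 0.5% aqueous methylcellulose. Jugular blood was sampled 0-96 h. Plasma was assayed by validated LC/MS/MS (LLOQ 1.00 ng/ml), and AUC(INF) was derived by noncompartmental mixed log-linear trapezoidal analysis.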

The nature of data set [5]: Drug metabolism in beagle dog hepatocytes assessed as decrease of compound level at 25 uM after 3 hrs by HPLC analysis. Format: ADME, cell-based, Canis lupus familiaris, Hepatocyte. The conditions noted are these: read-out: Drug metabolism. In outline: (§2)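 Mouse, rat, dog, monkey and human hepatocytes (trypan blue viability checked) at 1.0×10^6 cells/ml in Krebs-Henseleit buffer were incubated with 25 µM compound, in duplicate. Conditions were 37°C, 95/5 O2/CO2, orbital shaking, 3 h. 7-Ethoxycoumarin and 7-hydroxycoumarin (100 µM) served as positive controls, with a cell-free negative control. Reactions were quenched with ice-cold acetonitrile, then sonicated and centrifuged; supernatants were analysed by LC/MS/MS.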

Data set [6] is described as follows: AUC (infinity) in Sprague-Dawley rat at 1 mg/kg, iv. Format: ADME, organism-based. Also on record: time infinity, dose 1 mg/kg, route intravenous. Conditions: plasma. The method, boiled down:
as §1

Data set [7] is described as follows: Drug metabolism in rat hepatocytes assessed as decrease of compound level at 25 uM after 3 hrs by HPLC analysis. Type of data set: ADME, cell-based, Hepatocyte. The conditions noted are these: read-out: Drug metabolism.
Data set [8] can be described thus: Protein binding in human serum after 3 hrs by equilibrium dialysis. The conditions noted are these: read-out: PB (converted). Type of data set: ADME, cell-free. In outline:
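Equilibrium dialysis of serum spiked to final 12.8, 25.6 and 38.5 µM against 134 mM phosphate buffer, pH 7.4, through a 10,000 Da cutoff membrane. Cells rotated at 20 rpm, 37°C, 3 h. Percent unbound taken as buffer concentration divided by serum concentration.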
For orientation: Equilibrium dialysis compares concentrations on both sides of a semipermeable membrane.

Data set [9] is described as follows: AUC (infinity) in beagle dog at 1 mg/kg, iv. Type of data set: ADME, organism-based, Canis lupus familiaris. On the set-up: time infinity, dose 1 mg/kg, route intravenous. Conditions: plasma. In outline: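 Male beagle dogs (n=3, 10.1-12.7 kg) in a one-way IV/PO crossover with one-week washout, fasted ~15 h pre-dose and 4 h post-dose. Dosing was 1 mg/kg IV bolus into the saphenous vein in DMA:propylene glycol:water (1:7:2), or 5 mg/kg gavage in 0.5% methylcellulose. Blood was sampled 0-96 h. Plasma was assayed by LC/MS/MS (LLOQ 1.00 ng/ml) with noncompartmental analysis; Cmax was observed directly.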

Data set [10] can be described thus: Terminal half life in Sprague-Dawley rat at 1 mg/kg, iv. Format: ADME, organism-based. Also on record: dose 1 mg/kg, route intravenous. Conditions: in vivo, read-out: beta t1/2 (converted). The method, boiled down:
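Male Sprague-Dawley rats (n=3 per route, 0.34–0.35 kg) with jugular cannulas, fasted about 18 h before and 4 h after dosing. IV dose of 1 mg/kg in 20% ethanol/saline; oral dose of 5 mg/kg by gavage in 0.5% methylcellulose. Plasma sampled 0–96 h and assayed by LC/MS/MS (LLOQ 1.00 ng/ml). Noncompartmental analysis.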

A short description of data set [11]: AUC (infinity) in chimpanzee at 1 mg/kg, po. The conditions noted are these: plasma. Format: ADME, organism-based, Pan troglodytes. On the set-up: dose 1 mg/kg, route oral, time infinity. The method, boiled down: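 Two fasted male chimpanzees (58, 72 kg) received 1 mg/kg orally as a suspension in 0.5% methylcellulose/orange drink with 1% Tween 80 (1:1). Blood was sampled 0-96 h post-dose. Plasma was assayed by validated LC/MS/MS (LLOQ 1.00 ng/ml). Noncompartmental analysis gave AUC(INF) by the mixed log-linear trapezoidal method, with Cmax observed directly; values are mean (min, max).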

The nature of data set [12]: Tmax in beagle dog at 5 mg/kg, po. Type of data set: ADME, organism-based, Canis lupus familiaris. On the set-up: dose 5 mg/kg, route oral. Conditions: in vivo. In outline:
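Male beagles (n=3, 10.1-12.7 kg) in one-way crossover, one-week washout after IV leg; fasted ~15 h before and 4 h after dosing. Single gavage 5 mg/kg in 0.5% aqueous methylcellulose. Plasma sampled 0-96 h, parent measured by validated LC/MS/MS (1.00-1000 ng/ml). Noncompartmental analysis; Tmax taken from observed data.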

Data set [13] can be described thus: Drug metabolism in cynomolgus monkey cryopreserved hepatocytes assessed as decrease of compound level at 25 uM after 3 hrs by HPLC analysis. Type of data set: ADME, cell-based, Macaca fascicularis, Hepatocyte. The conditions noted are these: read-out: Drug metabolism. In outline: as §2

For the molecule `CC[C@@H](C)Nc1nc(C)nc2c(-c3ccc(OC)nc3C)c(C)nn12` [PEXACERFONT], the results for the half-life in [1] and in data set [10] were 2630 min and 810 min, respectively. Further, the Drug metabolism result in [2] and in data set [3] was “metabolite_detected” in each case. The AUC(0-inf) (as a rule, total exposure, with the tail of the curve extrapolated) in [4] is 5.82 µM·h; in data set [6], 2.9 µM·h; in data set [9], 4.3 µM·h; in [11] it was 13.9 µM·h. For the same molecule, the metabolised at 3 h, 25 µM in data set [5] stood at 61%; in [7], 68%; in data set [13] it was 83%. In addition, the fraction unbound at 3 h in data set [8] is 0.039. Further, in data set [12], the Tmax (in general, the time at which the peak concentration occurs) came to 45 min.
